Reference: the EternaBench riboswitch data

Tested on: MS2 coat protein
Experiment: apparent Kd, MS2 coat protein; higher = weaker binding; RNA-MaP array; FMN 200 µM where present
Summary of the method: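 SNAP-549-labelled MS2 coat protein, doubled from 0.7 or 1.5 nM to 3 µM, was titrated over designs transcribed by stalled E. coli RNA polymerase on Illumina sequencing-chip clusters. Titrations were run without and then with constant ligand in 100 mM Tris-HCl pH 7.5, 80 mM KCl, 4 mM MgCl2, BSA, DTT, yeast tRNA and Tween-20. The apparent Kd is the median of filtered per-cluster fits to green signal normalised to red-channel RNA signal and control-cluster median Fmax.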

[1] = designed as: OFF switch for flavin mononucleotide, no ligand
[2] = ligand present: flavin mononucleotide, designed as: OFF switch for flavin mononucleotide
[3] = designed as: ON switch for flavin mononucleotide, no ligand
[4] = ligand present: flavin mononucleotide, designed as: ON switch for flavin mononucleotide

Sequence	apparent Kd [1] [nM]	apparent Kd [2] [nM]	apparent Kd [3] [nM]	apparent Kd [4] [nM]
AUCAGCUCGUCAGGAUAUACGUCACUGCGUCAGCAGUGUGGUAAGAUCACAUGAGGAUCACCCAUGUAGAAGGGACGAGCUGGU	14.4	239	–	–
AGAAAGUGAGGAUAUACGAAACCAGCCUAAAUGGCUGGAAAGUAGAAGGCACAUGAGGAUCACCCAUGUAAAGA	24.4	31.6	–	–
GGUUGGCGAGGAUAUACAUGAGGAUCACCCAUGUGGUCCUGUGGCUGAUCUUGCCUAUGUAGAAGGCGCAAAUC	35.7	280	–	–
CCCACGAAAGUCGAACGAUGUAGCAGAAGGACAUGAGGAUCACCCAUGUCAGCUGUAACAGCCAUGUAGGAUAUGCUACAUGGG	6.05	5.77	–	–
GGAUAGUGAGGAUAUCGAUGUUAGGAGGAUGAGGUAGGAUGCGAGAAGGCACAUGAGGAUCACCCAUGUAUGGU	48.8	38.8	–	–
GAUGGACAUGAGGAUCACCCAUGUAAGGAUAUUGAUUGUGGCUAUAAAUGGUUACGGUCGAGAAGGUACUCGUC	82.2	78.8	–	–
UUUUUGUCAGGAUAUGAGUAGUAGUACUAUUGUUUUAUUAUUUAGAAGGGACAUGAGGAUCACCCAUGUUUCUC	14.9	15.9	–	–
GGAGCCGGUACUGAGGAUAUUCAUAUUAAAACAUGAGGAUCACCCAUGUAGGCCAGAAGGCCUUGGGAGAAGGCAGAUCGGCUCC	–	–	408	25.9
CAGGUAGACUGAGGAUAUACACUAAACAGCUAGUCUAUCUAGCUGCUCACAUGAGGAUCACCCAUGUAGAAGGCAGUCUGCCUG	17.2	39.3	–	–
UUAUCUUGUCAAGGAUAUGUAGUAUUGAUCUGAAAACAUGAGGAUCACCCAUGUAUAUGGUGGGAACAGAAGGUGAAUGUUGAA	823	727	–	–
GAGGAACAUGAGGAUCACCCAUGUGAGGAUAUGCAUAGCGAGGUAGUAGAAGUUGAAUGCAGAAGGUACACGGA	36	30.3	–	–
CCGUUGGGCUAGAAGGCUCCGGGAGGGCCGCGGAGAGGAUAUAGCACAUGAGGAUCACCCAUGUGGUAUGACCUUAUGUAAUCA	37.4	82.7	–	–
CCUGGCACAUAGAAGGGUACAUGGCCUCUGCUACAUGAGGAUCACCCAUGUGCAGGAUAUGUGUGCCAGACUAUGCCGGUGUAA	20.2	16.1	–	–
UUCAUGUGAGGAUAUGCGGCGGCAGGUGGGCCUGUCGCUGAGCAGAAGGCACAUGAGGAUCACCCAUGUGCUCC	34.3	59.7	–	–
UUAUUUUUACAGAAGGUUUAAUAAUAUGUAUGAGAAGGAUAUGUAACAUGAGGAUCACCCAUGUUUCGUCUAUAUGAGGAUCAU	6.77	7.22	–	–
AUUUGCGAAUCAGGAUAUGGACCAGCACAUGAGGAUCACCCAUGUCUGCCGGCGAGCCGGCUAGGCCAGAAGGGAUGUGCUCAA	–	–	87	18.2
CGUUUCAUGUCAGGAUAUCCGCGCAGCUUUACGCACGAUAUAAGGGAGCUUGGAGAAGGGACAUGAGGAUCACCCAUGUGCCUC	8.6	12.4	–	–
GUUAAUUAGUGAGGAUAUACAGUAUUUAAUACUGUAGAAGGCACAAUCCUCAAGACAUGAGGAUCACCCAUGUGAUAAUAAGAU	54.4	203	–	–
ACACCGUCAGGAUAUUGGAAGACACCCAGGAGGGUGCCUUUCGAGAAGGGACAUGAGGAUCACCCAUGUGCAGU	27.9	58.6	–	–
GGCAGCGGACAAGGAUAUAAGACGCAGACCAAAUUAGAAGGUGUUAUCUGGCAAUGCGAAAGCAGACAUGAGGAUCACCCAUGU	–	–	66.3	65.1
GCAUGCUCCGAGGAUAUCGAAGCUAAUUAUGCACGAGAAGGCGGAACAUGAGGAUCACCCAUGUGAUGCCUAAA	–	29.4	–	–

Sequence	apparent Kd [1] [nM]	apparent Kd [2] [nM]	apparent Kd [3] [nM]	apparent Kd [4] [nM]
CUAUCAAGCAAGGAUAUGCAAUUUAUUAUUUAUGCAGAAGGUGCAACAUGAGGAUCACCCAUGUUUCUGGGUUU	51.5	91.5	–	–
UGGUACUAGGGAGGAUAUGGGAAGAUACAUGAGGAUCACCCAUGUUUAAGAAUGACGAGAGGCAACUAGAAGGCCCUAGUACCU	–	–	328	25.9
CCCUCACAUGAGGAUCACCCAUGUCAGGAUAUUCGAGGCGCAAAUGCGCCAAAUGCAGGAAGAAGGGACGUGCC	15.4	25.7	–	–
UCAUUUUUACAAGGAUAUCAAUAUAAUAUAAUAGCUACAUGAGGAUCACCCAUGUUUUAGCGUGGUGAGAAGGUGUAUUGUCGG	–	–	89.5	63
AUGCUAUACGAAGGAUAUGGUUACAUGAGGAUCACCCAUGUUAUUCUUGUUUUCUUGUUUAUGUUCCAGAAGGUCGUAUAGCUA	47.3	38.2	–	–
UCCACUGCUGAGAAGGGAUACGUGUGGUUCGCAUCAGGAUAUCGAUACAGUGCAGCAUGAGGACAUGAGGAUCACCCAUGUAUC	–	–	43	16.5
UGUGUGUGGGCAGGAUAUGCAUGAAGAUGUAUGAUGUAGUGUGAUGUAACAUGAGGAUCACCCAUGUAGAAGGGCCGGUGUGUG	116	139	–	–
GUCAGCUCGUGAGGAUAUACAUCACUGCUUCGGCAGUGUAUUAAGAUCACAUGAGGAUCACCCAUGUAGAAGGCACGAGCUGAU	42.5	620	–	–
AAUGGCAUAGAGAAGGCGCCGCAGCUCUUCCUCCCAUCCCAACGACAUGAGGAUCACCCAUGUAGCGAGGAUAUCUAUACCGUU	6.91	14.1	–	–
AUUACGUCAGGAUAUCUGAUGUCUAACUUCGGUUAGACAUCAGAGAAGGGACAUGAGGAUCACCCAUGUAAUAG	54.5	56.2	–	–
GAGUUACAUGAGGAUCACCCAUGUUGUUUUGGAUAAGGAUAUAUGGUAGGAAGAGGAAUGAUAGAAGGUAUUAGGG	–	–	29.9	28.3
AAAGACAGACAUGAGGAUCACCCAUGUUACGAAGAUAAUGGGAGAAGGGCGAUUGCAAAGCAAUCGCAGGAUAUUCGUAUUGUC	–	–	21.1	8.93
GGAUUAAUAGUCCACAUGAGGAUCACCCAUGUAGUAUUUUGCAAGGAUAUGGUGGGACUUCGUGGCCAGAAGGUGUAAAGGAUC	–	–	128	99.2
GUUCUCGGAGGAUAUACACAGUGAGAACCCGCGCAAGCGGGACAUGAGGAUCACCCAUGUAGAAGGUCGAGCAA	70.2	170	–	–
AGGUAACAUGAGGAUCACCCAUGUCAGGAUAUCAGUAAGAUUAGAAUAGAGUAGAGGAUGAGAAGGGACUAUAU	47	41.8	–	–
GUAUAUAUAUAAGGAUAUAAGUCUAGGACAUGAGGAUCACCCAUGUGUGUCUUAGAAGGUAUAUAUGUAAUACUGUUACAGUAA	–	–	64.8	14.2
AACAAAUAUGAUCAUUAUGUAAGGCAGGAUAUCCCACAUGAGGAUCACCCAUGUACAGUACAUAGGGAGAAGGGCCGAAUGGGA	–	–	72	6.8
GGAGCACAUGAAUACAUGAGGAUCACCCAUGUCGAAUGAUAUGAGGAUAUGGAUCGGAAAACGAUCUAGAAGGCAUAGUGCUCC	–	–	76.5	10.2
CAUGCACAUGAGGAUCACCCAUGUCAGGAUAUCUAUCAUAGCAUCGAAAGAUGCGGGUAGAGAAGGGACAACCC	16.2	16.4	–	–
GCGUAAUAGAUCCUAUUUAUCUACAUGAGGAUCACCCAUGUGCAGGAUAUGCUAUAAUUUAAUAAGCAGAAGGGCAAUUUCCGC	73.3	159	–	–
GGUGCGUAUGUGAGGAUAUGCUGGUCCUUGGCUCGGCAGAAGGCACAUGAGGAUCACCCAUGUGGUGUCGUACC	278	50.9	–	–
